Experimental data taken from article PMC4527612 (Journal of inorganic biochemistry, 2014).
Like-named read-outs stand apart in the source and are kept apart here. Marks after values point to notes of the source that are not given here.

Legend:
HeLa (cervix carcinoma) = assay: Dark cytotoxicity, Trypan blue exclusion test; type: cell-based, human; conditions: read-out: IC50 (μM) ± S.E.M. HeLa, 48 h incubation
Method in brief: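 HeLa cells were grown in DMEM with 10% FBS, 2 mM L-glutamine and penicillin/streptomycin at 37 °C. They were seeded at 0.5 × 10^6/mL in glass vials, given 24 h, then exposed for 48 h in the dark to test compound in distilled water at various concentrations. Cells were trypsinised, stained 5–15 min with 0.4% Trypan blue and counted by hemocytometer. […] IC50 was derived from at least three experiments, mean ± S.E.M.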

[1] = tested on: KCL-22 (chronic myeloid leukemia in blast crisis); conditions: read-out: IC50 (μM) ± S.E.M. KCL-22, dark; cited from earlier work
KCL-22 cell line [2] = assay: Comet assay; type: cell-based, human; conditions: for % DNA in tail, Mean ± S.E.M. / % DNA in tail, Median / L/H, Mean ± S.E.M. / L/H, Median / OTM, Mean ± S.E.M. / OTM, Median: KCL-22
Method in brief: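 KCL-22 cells were treated 24 h after seeding for 2 h at three concentrations of test compound, with untreated cells as control. Cells were embedded in 0.5% low-melting agarose on slides precoated with 1% agarose and lysed 1 h at 4 °C (2.5 M NaCl, 100 mM EDTA, 10 mM Tris, 1% Triton X-100, pH 10). DNA was unwound 40 min (300 mM NaOH, 1 mM EDTA, pH >13), then electrophoresed at 4 °C for 25 min at 25 V, 300 mA. Slides were neutralised with 0.4 M Tris pH 7.5, stained with 20 μg/mL ethidium bromide, and ≥150 cells scored (50 per triplicate slide). Analysis was by Mann–Whitney test.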

[3] = tested on: KCL-22 (chronic myeloid leukemia in blast crisis); assay: Dark cytotoxicity, Trypan blue exclusion test; type: cell-based, human
HeLa cell line = assay: Cytokinesis block micronucleus
[4] = Lipophilicity by thin-layer chromatographic retention factor Rf; type: physicochemical; conditions: silica, 1:1:8 KNO3-saturated H2O:H2O:CH3CN
[5] = tested on: human normal leukocytes (HNL); assay: Cytotoxicity on normal cells, trypan blue exclusion assay; type: cell-based
KCL-22 cell line [6] = assay: Flow cytometric cell cycle analysis; type: cell-based, human
Method in brief: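 KCL-22 cells were exposed 24 h after seeding to three concentrations of test compound for 48 h. About 10^6 cells were fixed by dropwise addition of cold 70% ethanol on vortex, held overnight at 4 °C, and stored at −20 °C for up to a week. Cells were then washed twice in PBS and stained 30 min with 0.1 mg/mL RNase and 0.05 mg/mL propidium iodide. DNA content was read by flow cytometry, with doublets excluded by FSC/SSC. Phases were fitted with the Dean–Jett–Fox model.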

[7] = tested on: HeLa, HEP-3B, LN-308, MCF-7 and KCL-22 human cancer cell lines; assay: Dose-dependent cytotoxicity curves in five cancer cell lines; type: cell-based; conditions: Fig. 3
KCL-22 cells [8] = assay: Photo-induced cytotoxicity, vital dye exclusion test; type: cell-based, human
Method in brief: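 After 24 h in glass vials, KCL-22 cells were preincubated 30 min with free-base porphyrin (distilled water) at various concentrations. They were then irradiated 25 min with a tungsten lamp (30 mW/cm2, 28,000 lx) through a 600–900 nm glass filter and incubated a further 48 h. Viable cells were counted by vital dye exclusion. Controls were dark-kept treated cultures and illuminated untreated cultures; Chlorin e6 was the positive control. IC50 came from dose–response curves, mean ± S.E.M.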

KCL-22 cells [9] = assay: Dark toxicity of photosensitizers, vital dye exclusion test; type: cell-based, human; conditions: for IC50: read-out: IC50 (μM) ± S.E.M. Under dark
Method in brief: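 KCL-22 cells were grown in RPMI-1640 with 10% FBS, 2 mM L-glutamine and penicillin/streptomycin at 37 °C, then seeded in glass vials for 24 h. Free-base porphyrin in distilled water was added at various concentrations, and cells were kept in the dark without illumination for 48 h. Viable cells were counted by vital dye exclusion, with viability as % of intact control. IC50 came from dose–response curves, mean ± S.E.M. of at least three experiments.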

KCL-22 cells [10] = conditions: read-out: IC50 (μM) ± S.E.M. Photo-induced; KCL-22, illumination; cited from earlier work
KCL-22 cells [11] = conditions: read-out: IC50 (μM) ± S.E.M. Under dark; KCL-22, dark; cited from earlier work

## 5,10,15,20-tetra(4′-N-allylpyridyl)porphinato Ag(II) tetranitrate [AgTAll4PyP]
HeLa (cervix carcinoma)
  IC50: 26 ± 2.4 µM
[1]
  IC50: 2.5 ± 1.1 µM

## C=CC[n+]1ccc(-c2c3nc(c(-c4cc[n+](CC=C)cc4)c4ccc([n-]4)c(-c4ccc(OCCCCCCCCCCCCCCCC)c(OC)c4)c4nc(c(-c5cc[n+](CC=C)cc5)c5ccc2[n-]5)C=C4)C=C3)cc1.O=[N+]([O-])[O-].O=[N+]([O-])[O-].O=[N+]([O-])[O-].[Ag+2] [AgTriAll4PyMVanC16P, 5-Mono(3′-methoxy-4′-hexadecyloxyphenyl)-10,15,20-tri(4′-N-allylpyridyl) porphinato Ag(II) trinitrate]
KCL-22 cell line [2]; concentration IC50, 2 h
  % DNA in tail, Mean ± S.E.M.: 9.36 ± 0.68%
  % DNA in tail, Median: 7.14 ^* %
  L/H, Mean ± S.E.M.: 1.34 ± 0.01
  L/H, Median: 1.32 ^*
  OTM, Mean ± S.E.M.: 5.63 ± 0.42
  OTM, Median: 4.12 ^*
KCL-22 cell line [2]; concentration IC50/5, 2 h
  % DNA in tail, Mean ± S.E.M.: 3.10 ± 0.20%
  % DNA in tail, Median: 3.11 ^* %
  L/H, Mean ± S.E.M.: 1.12 ± 0.01
  L/H, Median: 1.12 ^*
  OTM, Mean ± S.E.M.: 1.42 ± 0.08
  OTM, Median: 1.14 ^*
KCL-22 cell line [2]; concentration IC50/20, 2 h
  % DNA in tail, Mean ± S.E.M.: 1.74 ± 0.14%
  % DNA in tail, Median: 1.74%
  L/H, Mean ± S.E.M.: 1.08 ± 0.00
  L/H, Median: 1.07
  OTM, Mean ± S.E.M.: 0.93 ± 0.06
  OTM, Median: 0.58
KCL-22 cell line [2]; concentrations IC50/5 and IC50, KCL-22, 2 h after application
  DNA damage (Comet assay): induce the breakage of DNA molecule
KCL-22 cell line [2]; low (IC50/20) concentration, KCL-22, 2 h
  DNA damage (Comet assay): no effect
[3]; KCL-22, dark
  fold enhancement of cytotoxicity on metallation of H2TriAll4PyMVanC16P: 5 fold
HeLa cell line; all concentrations applied, from IC50/5 to IC60, HeLa
  MN (micronucleus) formation in binucleate cells: did not induce MN formation
HeLa cell line; concentration IC50, HeLa
  CBPI (cytokinesis block proliferation index): 1.33 ± 0.002
  CBPI, % of negative control: 91%
HeLa cell line; concentration IC50/2, HeLa
  CBPI, % of negative control: 94%
HeLa cell line; concentration IC50/2, HeLa, listed as Ag porphyrin
  CBPI (cytokinesis block proliferation index): 1.37 ± 0.004
HeLa cell line; concentration IC50/2, HeLa, listed as Amphiphilic Ag porphyrin
  CBPI (cytokinesis block proliferation index): no effect
HeLa cell line; concentration IC50/5, HeLa
  CBPI, % of negative control: 97%
HeLa cell line; concentration IC50/5, HeLa, listed as Ag porphyrin
  CBPI (cytokinesis block proliferation index): 1.42 ± 0.034
HeLa cell line; concentration IC50/5, HeLa, listed as Amphiphilic Ag porphyrin
  CBPI (cytokinesis block proliferation index): no effect
HeLa cell line; concentration IC60, HeLa
  CBPI (cytokinesis block proliferation index): 1.20 ± 0.002
  CBPI, % of negative control: 82%
[4]
  lipophilicity, TLC retention factor Rf, compared to tetracationic analog: gained significantly in lipophilicity
[5]; HNL, trypan blue exclusion
  toxicity on normal cells (HNL) as compared to cisplatin: significantly less toxic
[5]; although not significant
  toxicity towards cancer (KCL-22) versus normal (HNL) cells: higher towards cancer versus normal cells
KCL-22 cell line [6]; KCL-22, 48 h
  number of cells in G2 phase: not changed
KCL-22 cell line [6]; KCL-22, IC50/2, IC50, IC60, 48 h
  S-phase cell number: significantly increased
KCL-22 cell line [6]; KCL-22, IC50 or IC60 concentration, 48 h
  cells in G1 phase: statistically significant reduction
[7]
  concentration at which toxicity starts: ~ 1 μM

## C=Cc1c(C)c2cc3nc(c(CC(=O)O)c4[nH]c(cc5nc(cc1[nH]2)C(C)=C5CC)c(C)c4C(=O)O)[C@@H](CCC(=O)O)[C@@H]3C [Chlorin e6, reference compound]
KCL-22 cells [8]; Homo sapiens, KCL-22, read-out: IC50 (μM) ± S.E.M. Photo-induced
  IC50: 4 ± 0.2 µM
KCL-22 cells [9]; Homo sapiens, KCL-22, 48 h
  IC50: > 50 µM

## N.N.[Cl][Pt][Cl] [Cisplatin, cisplatin, reference compound]
[7]
  concentration at which toxicity starts: ~ 0.2 μM

## C=CC[n+]1ccc(-c2c3nc(c(-c4cc[n+](CC=C)cc4)c4ccc([nH]4)c(-c4cc[n+](CC=C)cc4)c4nc(c(-c5cc[n+](CC=C)cc5)c5ccc2[nH]5)C=C4)C=C3)cc1 [H2TAll4PyP, 5,10,15,20-tetra(4′-N-allylpyridyl)porphyrin tetrabromide]
KCL-22 cells [10]
  IC50: 50 µM
KCL-22 cells [11]
  IC50: > 1600 µM

## C=CC[n+]1ccc(-c2c3nc(c(-c4cc[n+](CC=C)cc4)c4ccc([nH]4)c(-c4ccc(OCCCCCCCCCCCCCCCC)c(OC)c4)c4nc(c(-c5cc[n+](CC=C)cc5)c5ccc2[nH]5)C=C4)C=C3)cc1.[Br-].[Br-].[Br-] [H2TriAll4PyMVanC16P, 5-Mono(3′-methoxy-4′-hexadecyloxyphenyl)-10,15,20-tri(4′-N-allylpyridyl) porphine tribromide]
[4]
  lipophilicity, TLC retention factor Rf, compared to tetracationic analog: gained dramatically in lipophilicity
KCL-22 cells [8]; KCL-22
  fold by which IC50 upon illumination is lower than IC50 under the dark: more than 35 fold
KCL-22 cells [8]; KCL-22, illumination
  fold more phototoxic than Chlorin e6: 5 fold
KCL-22 cells [9]; KCL-22, dark
  fold increase in cytotoxicity over tetracationic analog H2TAll4PyP: more than 60 fold
KCL-22 cells [9]; KCL-22, dark, 48 h
  IC50: 25 ± 2 µM

## O=[N+]([O-])[O-].[Ag+] [Silver nitrate]
[3]; at up to 20 μM concentration, data not shown
  toxicity on KCL-22 cell line: no toxicity
